Source: ChEMBL document CHEMBL4725404, “Design, synthesis and biological evaluation of 4-aryl-5-aminoalkyl-thiazole-2-amines derivatives as ROCK II inhibitors” (Bioorg Med Chem, 2020)

What was measured:
[1] = molecular target: T1, Rho-associated protein kinase 2 (Homo sapiens, UniProt O75116); assay: Inhibition of ROCK2 (unknown origin) using C-terminus recombinant MBS (654-880 residues) as substrate at 10 uM incubated for 30 mins in presence of ATP by ELISA relative to control
How it was run: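 ROCK II activity ELISA kit; compounds screened at 10 µM for percent inhibition. Kinase reaction incubated at 30 °C for 30 min, then washed. Horseradish peroxidase-conjugated anti-AF20 antibody added for 30 min at room temperature. TMB substrate developed and absorbance read at 450 nm. Inhibition rate derived from OD450.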
Target sequence in this assay (O75116 whole entry, looked up, the tested form may be a part): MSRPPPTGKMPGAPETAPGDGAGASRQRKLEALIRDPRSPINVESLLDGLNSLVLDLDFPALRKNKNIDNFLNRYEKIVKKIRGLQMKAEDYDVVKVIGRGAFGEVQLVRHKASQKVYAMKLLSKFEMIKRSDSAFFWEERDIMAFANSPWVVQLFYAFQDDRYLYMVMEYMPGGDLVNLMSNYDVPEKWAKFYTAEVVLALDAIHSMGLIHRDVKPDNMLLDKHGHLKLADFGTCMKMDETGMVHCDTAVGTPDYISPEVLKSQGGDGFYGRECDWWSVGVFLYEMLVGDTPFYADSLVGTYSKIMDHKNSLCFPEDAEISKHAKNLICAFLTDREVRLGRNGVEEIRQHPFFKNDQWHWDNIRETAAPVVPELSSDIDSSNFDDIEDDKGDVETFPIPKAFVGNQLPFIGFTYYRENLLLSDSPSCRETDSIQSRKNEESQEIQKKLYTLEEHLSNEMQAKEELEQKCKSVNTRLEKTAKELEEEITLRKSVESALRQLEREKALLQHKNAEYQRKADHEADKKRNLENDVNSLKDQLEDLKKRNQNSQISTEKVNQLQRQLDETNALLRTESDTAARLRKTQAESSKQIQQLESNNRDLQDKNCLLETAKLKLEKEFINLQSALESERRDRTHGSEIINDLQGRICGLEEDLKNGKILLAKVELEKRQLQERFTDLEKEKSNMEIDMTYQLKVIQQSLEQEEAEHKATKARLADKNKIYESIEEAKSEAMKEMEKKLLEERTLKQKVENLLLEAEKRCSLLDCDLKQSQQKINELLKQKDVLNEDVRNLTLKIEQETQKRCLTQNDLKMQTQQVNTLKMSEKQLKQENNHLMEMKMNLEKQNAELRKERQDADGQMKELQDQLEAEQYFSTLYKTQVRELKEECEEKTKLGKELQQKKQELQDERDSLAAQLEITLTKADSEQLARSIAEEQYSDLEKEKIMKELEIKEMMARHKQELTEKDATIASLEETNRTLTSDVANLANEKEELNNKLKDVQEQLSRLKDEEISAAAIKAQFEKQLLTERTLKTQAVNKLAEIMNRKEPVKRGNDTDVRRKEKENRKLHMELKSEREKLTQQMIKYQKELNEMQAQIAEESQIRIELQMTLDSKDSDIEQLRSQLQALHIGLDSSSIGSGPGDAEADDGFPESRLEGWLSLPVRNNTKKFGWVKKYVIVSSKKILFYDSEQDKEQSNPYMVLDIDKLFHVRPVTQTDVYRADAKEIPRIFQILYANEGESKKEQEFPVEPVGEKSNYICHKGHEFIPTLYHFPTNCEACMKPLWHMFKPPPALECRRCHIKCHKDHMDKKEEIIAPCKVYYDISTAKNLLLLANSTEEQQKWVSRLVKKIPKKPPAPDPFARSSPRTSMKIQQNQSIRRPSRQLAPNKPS

[2] = molecular target: T1, Rho-associated protein kinase 2; assay: Inhibition of ROCK2 (unknown origin) using C-terminus recombinant MBS (654-880 residues) as substrate incubated for 30 mins in presence of ATP by ELISA
How it was run: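 Compounds with significant single-point inhibition were run in full concentration–response in the ROCK II ELISA kit. Kinase step at 30 °C for 30 min, then wash. Anti-AF20 HRP antibody applied for 30 min at room temperature, followed by TMB colour development read at OD 450 nm. IC50 calculated by nonlinear regression of inhibition rates.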
Target sequence in this assay (O75116 whole entry, the tested form may be a part): as the sequence (O75116 whole entry, looked up, the tested form may be a part) above

| inhibition [1] | IC50 [2] | SMILES |
| --- | --- | --- |
| 34.3% | – | CN1CCN(c2sc(NC(=O)c3ccncc3)nc2-c2ccncc2)CC1 |
| 38.1% | – | CN(C)C(=O)Cc1sc(NC(=O)c2ccncc2)nc1-c1ccncc1 |
| 48.8% | – | CN(C)CCc1sc(NC(=O)c2ccncc2)nc1-c1ccncc1 |
| 47.6% | – | O=C(Nc1nc(-c2ccncc2)c(CN2CCCC2)s1)c1ccncc1 |
| 58.1% | – | O=C(Nc1nc(-c2ccncc2)c(CN2CCOCC2)s1)c1ccncc1 |
| 48.2% | – | O=C(Nc1nc(-c2ccncc2)c(CN2CCCCC2)s1)c1ccncc1 |
| 32.1% | – | CC(C)N(C)c1sc(NC(=O)c2ccncc2)nc1-c1ccncc1 |

The next lines start with the molecule.

| SMILES | inhibition [1] | IC50 [2] |
| --- | --- | --- |
| O=C(Nc1nc(-c2cccnc2)c(CN2CCCCC2)s1)c1cccnc1 | 28.5% | – |
| CN(C)CCc1sc(NC(=O)C2COc3ccccc3O2)nc1-c1ccncc1 (stereo not drawn) | 78.5% | 90 nM |
| O=C(Nc1nc(-c2ccncc2)cs1)C1COc2ccccc2O1 (stereo not drawn) | 91.3% | – |
| O=C(Nc1nc(-c2ccncc2)c(CN2CCOCC2)s1)c1cccnc1 | 52.2% | – |
| CN(C)Cc1sc(NC(=O)C2COc3ccccc3O2)nc1-c1cccnc1 (stereo not drawn) | 58.1% | 4960 nM |
| CN(C)Cc1sc(NC(=O)c2ccncc2)nc1-c1cccnc1 | 35.3% | – |
| CN(C)Cc1sc(NC(=O)c2cccnc2)nc1-c1cccnc1 | 33.9% | – |
| O=C(Nc1nc(-c2ccncc2)c(N2CCOCC2)s1)C1COc2ccccc2O1 (stereo not drawn) | 76.3% | 130 nM |
| CC(C)N(C)Cc1sc(NC(=O)c2cccnc2)nc1-c1cccnc1 | 38.1% | – |
| O=C(Nc1nc(-c2cccnc2)c(CN2CCCC2)s1)C1COc2ccccc2O1 (stereo not drawn) | 61.3% | – |
| O=C(Nc1nc(-c2cccnc2)c(CN2CCOCC2)s1)c1cccnc1 | 41.1% | – |
| CN1CCN(Cc2sc(NC(=O)c3cccnc3)nc2-c2cccnc2)CC1 | 32.1% | – |
| O=C(Nc1nc(-c2ccncc2)c(CN2CCOCC2)s1)C1COc2ccccc2O1 (stereo not drawn) | 87.4% | – |
| O=C(Nc1nc(-c2cccnc2)c(CN2CCOCC2)s1)c1ccncc1 | 51.1% | – |
| CN(C)C(=O)Cc1sc(NC(=O)C2COc3ccccc3O2)nc1-c1ccncc1 (stereo not drawn) | 56.9% | 8830 nM |
| O=C(Nc1nc(-c2cccnc2)c(CN2CCOCC2)s1)C1COc2ccccc2O1 (stereo not drawn) | 63.8% | 1730 nM |
